We go through 16 compounds from PubChem BioAssay.

The source made the active and inactive calls.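 How the source made its calls, unless noted: active means viability at or below 10% of carrier control in both of two separate runs; inconclusive means viability at or below 10% in only one of the two runs; inactive means the rest.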

As usually defined, the viability is a read-out of living cells in per cent, often relative to untreated cells. The term inhibition denotes the change of the read-out against control, counted positive when it falls.

Assay [1] is described as follows: Her2 expression decrease, cell viability multiplex – SKBR3 breast tumor cells, AlphaScreen, ATP viability, primary screen (AID 461;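 active means Her2 level under about 52% in both replicate screens, with viability over 70% of control, limit read from the data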;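 on Her2 level: lower value means less Her2 protein in the cells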;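 on viability: percent of carrier control wells set as 100% viability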). As to conditions: SKBR3 Her2 protein level, 18-24 h, measured here: SKBR3 viability, ATP luminescence, at 10 µM. (In general: In Alpha technology, singlet oxygen from a donor bead excites a nearby acceptor bead.)
In assay [2] the target is Receptor tyrosine-protein kinase erbB-2 (Homo sapiens) (UniProt P04626). Described as above. As to conditions: 18-24 h, at 10 µM, stronger effect = lower value.
Assay [3] in a line: reduced viability of SK-BR-3 breast cancer cells – cell-based, 24 h, human, pilot screen (AID 572).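 Further: compound exposure lasted between 18 and 24 h rather than exactly 24 h; 100% = carrier-treated control wells.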 As to conditions: SK-BR-3 viability, CellTiter-Glo luminescence, at 10 µM, stronger effect = lower value.
Assay [4] can be described thus: HUVEC growth inhibition – cell-based, human, primary screen (AID 575;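 active means viability at or below 30% in both replicate assays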;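 further: 100% = median of untreated cell wells with 0.1% DMSO on each plate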). As to conditions: HUVEC proliferation, CellTiter-Glo luminescence, 72 h; at 10 µM; stronger effect = lower value. Summed up:
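Assay system: primary human umbilical vein endothelial cells / Buffer or medium: endothelial basal medium with 2% FBS plus growth supplements / Compound dosing: one dose, 10 µM final, 0.1% DMSO / Timing: 72 h treatment at 37 °C / Signal: CTG luminescence / Benchmarks: 32 DMSO-only cell-control wells (high), 32 MePR drug-control wells (low) per plate / Plate: collagen-coated 384-well format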
In general terms: Cellular ATP, detected with luciferase, serves as a proxy for viable cell number.

Assay [5] in a line: H69AR cell proliferation blockers – human, duplicate replicates, primary screen (AID 580;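 active means viability at or under a set limit in both replicates, limit being median viability minus 3 SD, cut at about 48% in these data, passing the limit was not always enough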;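 further: 100% = mean luminescence of untreated wells and 0% = no signal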). As to conditions: H69AR lung tumor cells viability, ATP luminescence, 72 h; at 10 µM; stronger effect = lower value.
Assay [6] is described as follows: MRP1 drug-resistance reversers in H69AR cells – cell-based, doxorubicin co-treatment, pilot screen (AID 601;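 active means viability loss from added drug above about 55%, and viability with drug at most 40%, in both replicates, limit read from the data, passing the limit was not always enough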). As to conditions: CellTiter-Glo, 72 h, at 10 µM; for differential viability (reversal): stronger effect = higher value.
Assay [7] can be described thus: yeast transport mutant growth inhibition pilot in 384-well plates, post-Golgi transport modulator project (AID 636; in the data active means inhibition above about 31%). As to conditions: absorbance 615 nm, about 18 h, stronger effect = higher value.
A short description of assay [8]: growth suppression of yeast trafficking mutant, preliminary HTS, modulators of trafficking downstream of Golgi apparatus project, 1536-format plate, OD 615 nm (AID 637; in the data active means inhibition above about 30%). As to conditions: yeast transport mutant growth, absorbance 615 nm, 18 h; stronger effect = higher value.
The mark [9] stands for this setting: H69AR cells + 2 uM doxorubicin, measured here: viability with 2 uM doxorubicin, stronger effect = lower value.
The mark [10] stands for this setting: H69AR cells, compound alone cytotoxicity.

Sequence of Receptor tyrosine-protein kinase erbB-2 (Homo sapiens) (P04626 whole entry, looked up): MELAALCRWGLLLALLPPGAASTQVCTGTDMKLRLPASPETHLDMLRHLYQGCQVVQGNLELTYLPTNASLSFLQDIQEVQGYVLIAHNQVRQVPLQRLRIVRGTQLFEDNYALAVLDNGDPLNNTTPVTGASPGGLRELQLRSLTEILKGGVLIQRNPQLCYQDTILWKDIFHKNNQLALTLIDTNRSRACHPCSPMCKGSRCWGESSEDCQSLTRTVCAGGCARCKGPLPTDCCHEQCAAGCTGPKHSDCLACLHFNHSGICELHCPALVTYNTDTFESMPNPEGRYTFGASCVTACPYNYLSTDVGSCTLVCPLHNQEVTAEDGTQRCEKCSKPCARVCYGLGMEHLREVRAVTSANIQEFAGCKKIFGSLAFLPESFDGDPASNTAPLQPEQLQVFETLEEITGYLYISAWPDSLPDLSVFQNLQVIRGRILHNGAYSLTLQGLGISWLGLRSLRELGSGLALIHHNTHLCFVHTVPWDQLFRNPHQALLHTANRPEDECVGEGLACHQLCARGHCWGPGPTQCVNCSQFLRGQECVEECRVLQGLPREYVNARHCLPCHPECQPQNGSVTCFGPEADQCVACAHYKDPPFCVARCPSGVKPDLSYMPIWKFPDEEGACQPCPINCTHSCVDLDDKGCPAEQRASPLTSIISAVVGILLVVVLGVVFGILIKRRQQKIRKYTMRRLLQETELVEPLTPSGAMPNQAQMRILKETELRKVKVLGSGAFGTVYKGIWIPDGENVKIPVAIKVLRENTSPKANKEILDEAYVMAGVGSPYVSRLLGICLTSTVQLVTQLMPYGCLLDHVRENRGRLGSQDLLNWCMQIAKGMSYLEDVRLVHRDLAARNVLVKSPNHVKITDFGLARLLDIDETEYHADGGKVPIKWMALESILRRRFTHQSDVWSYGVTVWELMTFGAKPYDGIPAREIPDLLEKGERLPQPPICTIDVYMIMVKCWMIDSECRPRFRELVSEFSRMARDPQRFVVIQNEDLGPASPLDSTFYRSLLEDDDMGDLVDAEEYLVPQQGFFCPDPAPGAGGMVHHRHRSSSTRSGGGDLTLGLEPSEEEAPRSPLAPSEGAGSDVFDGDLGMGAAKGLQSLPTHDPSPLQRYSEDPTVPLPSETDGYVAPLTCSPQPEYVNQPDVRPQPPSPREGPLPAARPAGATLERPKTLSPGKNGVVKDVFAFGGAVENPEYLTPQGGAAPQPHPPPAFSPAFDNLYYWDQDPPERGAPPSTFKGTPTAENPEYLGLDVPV

For the compound `CCN1C(=O)Cc2cc(S(=O)(=O)N3CCOCC3)ccc21`, the viability in assay [1] was 105%; in assay [3], 105% (inactive); in assay [4], 96.1% (inactive); in assay [5] it was 98% (inactive); in assay [6] (setting [9]), 100%; in assay [6] (setting [10]), 98%. For the same compound, the Her2 level in assay [2] is 110% (inactive). In assay [6] (H69AR cells + 2 uM doxorubicin), the differential viability (reversal) is -2.08% (inactive). The inhibition was -6.4% (inactive) in assay [7] and -0.63% (inactive) in assay [8].

For the compound `Cc1ccc(C)c(N2CCN(C(=O)CCCn3c(=S)[nH]c4cc5c(cc4c3=O)OCO5)CC2)c1`, the viability in assay [1] was 73.5%; in assay [3], 73.5% (inactive); in assay [4], 62.5% (inactive); in assay [5], 94% (inactive); in assay [6] (setting [9]), 89.2%; in assay [6] (setting [10]), 94%. Also, the Her2 level in assay [2] was 88.5% (inactive). The differential viability (reversal) in assay [6] (H69AR cells + 2 uM doxorubicin) was 4.74% (inactive). Further, the inhibition is -3.38% (inactive) in assay [7] and -0.33% (inactive) in assay [8].

As to `Cc1cc(NC(=O)COc2cccc(Oc3ccccc3)c2)no1`, the viability in assay [1] was 75.5%; in assay [3] it was 75.5% (inactive); in assay [4] it was 50.9% (inactive); in assay [5], 22.4% (active); in assay [6] (setting [9]), 60.6%; in assay [6] (setting [10]) it was 22.4%. In assay [2], the Her2 level was 90% (inactive). Moreover, in assay [6] (H69AR cells + 2 uM doxorubicin), the differential viability (reversal) was -38.2% (inactive). Besides, the inhibition was -0.38% (inactive) in assay [7] and 3.33% (inactive) in assay [8].

For the compound `Cc1ccc(S(=O)(=O)n2nc(OC(=O)c3ccco3)cc2N)cc1`, the viability was 92.5% in assay [1]; 92.5% (inactive) in assay [3]; 96.4% (inactive) in assay [4]; 88.8% (inactive) in assay [5]; 84% in assay [6] (setting [9]); 88.8% in assay [6] (setting [10]). The Her2 level in assay [2] is 106% (inactive). Moreover, in assay [6] (H69AR cells + 2 uM doxorubicin), the differential viability (reversal) was 4.73% (inactive). For the same compound, the figures for the inhibition in assay [7] and in assay [8] were -6.32% (inactive) and -1.45% (inactive), respectively.

For `CCc1nc(N)c(C#N)c(-c2ccncc2)c1C`, the viability is 102% in assay [1]; 102% (inactive) in assay [3]; 89.2% (inactive) in assay [4]; 102% (inactive) in assay [5]; 80.6% in assay [6] (setting [9]); 102% in assay [6] (setting [10]). Also, the Her2 level in assay [2] is 95% (inactive). Moreover, the differential viability (reversal) in assay [6] (H69AR cells + 2 uM doxorubicin) is 21.1% (inactive). Besides, the inhibition in assay [7] is -4.27% (inactive); in assay [8], -0.82% (inactive).

Take `Cc1ccccc1CS(=O)(=O)CCC(=O)N1CCN(c2ccc(N3CCOCC3)nn2)CC1`: the viability in assay [1] was 91.5%; in assay [3], 91.5% (inactive); in assay [4], 97.1% (inactive); in assay [5] it was 103% (inactive); in assay [6] (setting [9]), 92.7%; in assay [6] (setting [10]), 103%. In assay [2], the Her2 level was 81% (inactive). Besides, the differential viability (reversal) in assay [6] (H69AR cells + 2 uM doxorubicin) is 10.7% (inactive). For the same compound, the inhibition in assay [7] was -2.24% (inactive); in assay [8], -0.73% (inactive).

With `CN(C)C(=O)CN(c1ccc(F)c(Cl)c1)S(C)(=O)=O`, the viability in assay [1] is 101%; in assay [3], 101% (inactive); in assay [4], 92.7% (inactive); in assay [5], 90.8% (inactive); in assay [6] (setting [9]), 101%; in assay [6] (setting [10]), 90.8%. The Her2 level in assay [2] is 111% (inactive). Also, the differential viability (reversal) in assay [6] (H69AR cells + 2 uM doxorubicin) is -10.3% (inactive). Further, the inhibition in assay [7] is -2.11% (inactive); in assay [8], -7.05% (inactive).

With `Cn1c(-c2cc(Br)ccc2O)n[nH]c1=S`, the viability is 89.5% in assay [1]; 89.5% (inactive) in assay [3]; 87% (inactive) in assay [4]; 92.9% (inactive) in assay [5]; 89.7% in assay [6] (setting [9]); 92.9% in assay [6] (setting [10]). The Her2 level in assay [2] is 110% (inactive). Also, in assay [6] (H69AR cells + 2 uM doxorubicin), the differential viability (reversal) was 3.24% (inactive). Besides, the figures for the inhibition in assay [7] and in assay [8] were 4.03% (inactive) and -9.84% (inactive), respectively.

With `O=C(NCc1ccccc1)N1CCn2c(nc3ccccc32)C1`, the viability in assay [1] is 93.5%; in assay [3], 93.5% (inactive); in assay [4], 90.2% (inactive); in assay [5], 92.9% (inactive); in assay [6] (setting [9]), 78.7%; in assay [6] (setting [10]), 92.9%. In addition, the Her2 level in assay [2] is 91.5% (inactive). In assay [6] (H69AR cells + 2 uM doxorubicin), the differential viability (reversal) was 14.2% (inactive). The inhibition was -3.73% (inactive) in assay [7] and 1.15% (inactive) in assay [8].

On to `CC1CCCCC1NC(=O)CCCc1nc2ccccc2c(=O)[nH]1` (stereo not given), for which the viability in assay [1] is 80.5%; in assay [3], 80.5% (inactive); in assay [4], 105% (inactive); in assay [5] it was 110% (inactive); in assay [6] (setting [9]) it was 96.2%; in assay [6] (setting [10]), 110%. In addition, the Her2 level in assay [2] is 93.5% (inactive). In assay [6] (H69AR cells + 2 uM doxorubicin), the differential viability (reversal) was 13.7% (inactive). Further, the inhibition in assay [7] was 0.27% (inactive); in assay [8] it was 2.46% (inactive).

For `COc1ccc(-c2noc(CN(C(=O)C(C)(C)C)C(C)C)n2)cc1`, the viability was 96% in assay [1]; 96% (inactive) in assay [3]; 102% (inactive) in assay [4]; 109% (inactive) in assay [5]; 91.3% in assay [6] (setting [9]); 109% in assay [6] (setting [10]). Also, in assay [2], the Her2 level was 102% (inactive). Also, the differential viability (reversal) in assay [6] (H69AR cells + 2 uM doxorubicin) is 17.6% (inactive). The inhibition in assay [7] is -4.61% (inactive); in assay [8] it was -6.83% (inactive).

Take `CC1CCCCC1NC(=O)c1ccc(N2CCCC2=O)cc1` (stereo not given): the viability in assay [1] is 112%; in assay [3], 112% (inactive); in assay [4], 111% (inactive); in assay [5], 90.3% (inactive); in assay [6] (setting [9]), 83.2%; in assay [6] (setting [10]), 90.3%. Moreover, in assay [2], the Her2 level was 106% (inactive). The differential viability (reversal) in assay [6] (H69AR cells + 2 uM doxorubicin) is 7.01% (inactive). Also, the inhibition in assay [7] is -2.21% (inactive); in assay [8], 2.79% (inactive).

For `CC1=C(C)C(=O)NC(Nc2nc(C)c3cc(C)cc(C)c3n2)N1` (stereo not given), the viability in assay [1] was 120%; in assay [3] it was 120% (inactive); in assay [4], 10.6% (active); in assay [5] it was 17.2% (active); in assay [6] (setting [9]) it was 10.9%; in assay [6] (setting [10]), 17.2%. Moreover, in assay [2], the Her2 level was 79.5% (inactive). Further, the differential viability (reversal) in assay [6] (H69AR cells + 2 uM doxorubicin) is 6.29% (inactive). Further, the inhibition in assay [7] was -3.59% (inactive); in assay [8], -3% (inactive).

As for `Cc1c(C2Nc3ccccc3NC3=C2C(=O)CC(C)(C)C3)cnn1C` (stereo not given), the viability in assay [1] is 112%; in assay [3] it was 112% (inactive); in assay [4], 93% (inactive); in assay [5] it was 89.2% (inactive); in assay [6] (setting [9]), 88.4%; in assay [6] (setting [10]), 89.2%. Moreover, the Her2 level in assay [2] is 107% (inactive). Moreover, the differential viability (reversal) in assay [6] (H69AR cells + 2 uM doxorubicin) is 0.765% (inactive). Also, the inhibition in assay [7] is -4.38% (inactive); in assay [8] it was -5.87% (inactive).

Take `COc1ccc(S(=O)(=O)N2CN(Cc3ccco3)c3nc4ccccc4nc32)cc1`: the viability in assay [1] was 101%; in assay [3], 101% (inactive); in assay [4] it was 99.2% (inactive); in assay [5], 102% (inactive); in assay [6] (setting [9]) it was 94.2%; in assay [6] (setting [10]) it was 102%. For the same compound, in assay [2], the Her2 level is 84.5% (inactive). Also, the differential viability (reversal) in assay [6] (H69AR cells + 2 uM doxorubicin) is 7.69% (inactive). For the same compound, the values for the inhibition in assay [7] and in assay [8] were 1.82% (inactive) and 1.11% (inactive), respectively.

Regarding `CCOC(=O)CSC1=C(C#N)C(=O)NC(c2ccc(OC)c(OC)c2)S1` (stereo not given), the viability in assay [1] was 104%; in assay [3], 104% (inactive); in assay [4] it was 74.6% (inactive); in assay [5] it was 97.2% (inactive); in assay [6] (setting [9]), 99%; in assay [6] (setting [10]), 97.2%. Besides, the Her2 level in assay [2] is 99% (inactive). In addition, the differential viability (reversal) in assay [6] (H69AR cells + 2 uM doxorubicin) was -1.72% (inactive). The values for the inhibition in assay [7] and in assay [8] were -4.79% (inactive) and 0.16% (inactive), respectively.
